Results published in ChEMBL document CHEMBL2202972, “Synthesis and biological evaluation of 2-substituted-4-(3',4',5'-trimethoxyphenyl)-5-aryl thiazoles as anticancer agents” (Bioorg Med Chem, 2012).
Activity calls are given as the source filed them. The rule behind the calls is not given here.

Experiments:
[1] = Antiproliferative activity against human vinblastine-resistant CEM/VBL100 cells overexpressing P-glycoprotein after 72 hrs by MTT assay; format: functional, cell-based; details: CEM/VBL100, 72 h
[2] = tested on: A549; assay: Resistance ratio of IC50 for human taxol-resistant A549-T12 cells expressing tubulin mutant gene to IC50 for human A549 cells; format: functional
[3] = Inhibition of bovine brain tubulin polymerization preincubated for 15 mins by turbidimetric analysis; design: species or system Bos taurus
Outline: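 Bovine brain tubulin (10 μM) in glutamate buffer preincubated with varying compound concentrations for 15 min at 30 °C, then chilled to 0 °C. GTP 0.4 mM added and mixtures warmed to 30 °C in a spectrophotometer; assembly followed by turbidity at 350 nm.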

[4] = tested on: HL-60; assay: Ratio of compound IC50 to CA-4 IC50 for human HL60 cells after 72 hrs by MTT assay; format: functional
[5] = tested on: LoVo; assay: Antiproliferative activity against human LoVo cells after 72 hrs by MTT assay; format: functional, cell-based
Outline: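 Cells seeded at 8 × 10³ per well and incubated 18 h at 37 °C, 5% CO₂, then exposed to a range of compound concentrations for 72 h at 37 °C. Jurkat and HL-60 were grown in RPMI-1640, the others in DMEM, with penicillin, streptomycin and 10% FBS. DMSO stocks (10 mM); DMSO ≤0.25% final. Viability by MTT. […] Mean ± SE of ≥3 independent experiments.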

[6] = tested on: HeLa; assay: Induction of apoptosis in human HeLa cells assessed as effect on caspase-9 activation at 250 to 500 nM after 24 to 48 hrs by Western blot analysis; format: functional, cell-based
Outline: (§1)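 HeLa cells treated for 24 or 48 h, washed twice with ice-cold PBS and lysed on ice 30 min; lysates spun at 15000 ×g, 4 °C. Protein (20 μg) resolved by SDS–PAGE on 7.5–15% gels and blotted to PVDF. Specific primary antibodies for 2 h at room temperature, then peroxidase secondary for 60 min, ECL detection. Membranes stripped and reprobed for β-actin as loading control.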

[7] = tested on: HeLa; assay: Downregulation of Xiap expression in human HeLa cells at 250 to 500 nM after 24 hrs by Western blot analysis; format: functional, cell-based; outline: as §1
[8] = tested on: HT-29; assay: Antiproliferative activity against human HT-29 cells after 72 hrs by MTT assay; format: functional, cell-based; details: HT-29, 72 h
[9] = tested on: HeLa; assay: Cell cycle arrest in human HeLa cells assessed as decrease in accumulation of cells at G1 phase after 24 hrs by propidium iodide staining based flow cytometric analysis; format: functional
Outline: (§2)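 HeLa or Jurkat cells (5 × 10⁵, exponential growth) treated 24 h with 31–500 nM compound. Cells fixed in ice-cold 70% ethanol, treated with lysis buffer containing RNase A and 0.1% Triton X-100, then stained with propidium iodide. DNA content measured by flow cytometry to give phase distribution. Mean ± SEM of three independent experiments.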

[10] = target: T1, M-phase inducer phosphatase 3 (Homo sapiens) (UniProt P30307); assay: Induction of cdc25C phosphorylation in human HeLa cells at 250 to 500 nM after 24 to 48 hrs by Western blot analysis; format: cell-based; outline: as §1
T1 sequence (whole entry): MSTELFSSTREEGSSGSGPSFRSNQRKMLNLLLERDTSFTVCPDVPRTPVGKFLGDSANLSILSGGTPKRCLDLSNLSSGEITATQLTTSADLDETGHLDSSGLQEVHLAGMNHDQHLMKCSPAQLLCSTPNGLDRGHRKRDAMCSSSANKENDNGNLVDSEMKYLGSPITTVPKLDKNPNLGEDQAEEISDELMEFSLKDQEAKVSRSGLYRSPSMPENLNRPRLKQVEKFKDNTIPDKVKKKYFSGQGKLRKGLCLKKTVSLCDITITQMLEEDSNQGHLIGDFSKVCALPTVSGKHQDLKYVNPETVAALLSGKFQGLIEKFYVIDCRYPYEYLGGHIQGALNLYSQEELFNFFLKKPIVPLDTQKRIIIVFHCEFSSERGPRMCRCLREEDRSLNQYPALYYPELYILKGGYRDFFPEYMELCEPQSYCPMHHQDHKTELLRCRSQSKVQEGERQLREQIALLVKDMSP

[11] = tested on: PBL; assay: Growth inhibition of PHA-stimulated human PBL after 72 hrs by MTT assay; format: functional
[12] = tested on: A549; assay: Ratio of CA-4 IC50 to compound IC50 for human A549 cells after 72 hrs by MTT assay; format: functional
[13] = tested on: HeLa; assay: Ratio of compound IC50 to CA-4 IC50 for human HeLa cells after 72 hrs by MTT assay; format: functional
[14] = tested on: HeLa; assay: Cell cycle arrest in human HeLa cells assessed as decrease in accumulation of cells at S phase after 24 hrs by propidium iodide staining based flow cytometric analysis; format: functional; outline: as §2
[15] = tested on: CCRF-CEM; assay: Antiproliferative activity against human CEM cells after 72 hrs by MTT assay; format: functional, cell-based
[16] = tested on: HeLa; assay: Induction of apoptosis in human HeLa cells assessed as caspase-3 activation at 250 to 500 nM after 24 to 48 hrs by Western blot analysis; format: functional, cell-based; outline: as §1
[17] = tested on: MCF7; assay: Antiproliferative activity against human MCF7 cells after 72 hrs by MTT assay; format: functional, cell-based; details: MCF7, 72 h
[18] = target: T1, M-phase inducer phosphatase 3 (Homo sapiens); assay: Induction of cdc25C phosphorylation in human HeLa cells assessed as cdc2 kinase dephosphorylation at Tyr15 in human HeLa cells at 250 to 500 nM after 24 to 48 hrs by Western blot analysis; format: cell-based; outline: as §1
[19] = tested on: HeLa; assay: Induction of apoptosis in human HeLa cells assessed as mitochondrial polarization; format: functional, cell-based
[20] = tested on: CCRF-CEM; assay: Resistance ratio of IC50 for human vinblastine-resistant CEM/VBL100 cells overexpressing P-glycoprotein to IC50 for human CEM cells; format: functional
[21] = tested on: Jurkat; assay: Ratio of compound IC50 to CA-4 IC50 for human Jurkat cells after 72 hrs by MTT assay; format: functional
[22] = tested on: HeLa; assay: Induction of apoptosis in human HeLa cells assessed as increase in caspase-3-mediated PARP cleavage at 250 to 500 nM after 24 to 48 hrs by Western blot analysis; format: functional, cell-based; outline: as §1
[23] = tested on: HeLa; assay: Induction of apoptosis in human HeLa cells at 500 nM after 24 to 48 hrs by Annexin V-FITC/propidium iodide staining based biparametric cytofluorimetric analysis; format: functional, cell-based
Outline: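 HeLa cells treated at 250 or 500 nM for 24 or 48 h, then labelled with annexin-V-FITC (phosphatidylserine) plus propidium iodide. Red and green fluorescence measured by biparametric flow cytometry. Mean ± SEM of three independent experiments.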

[24] = tested on: HeLa; assay: Downregulation of cyclin B expression in human HeLa cells at 250 to 500 nM after 48 hrs by Western blot analysis; format: functional, cell-based; outline: as §1
[25] = tested on: LoVo; assay: Resistance ratio of IC50 for human doxorubicin-resistant LoVo/DX cells overexpressing P-glycoprotein to IC50 for human LoVo cells; format: functional
[26] = tested on: HeLa; assay: Induction of apoptosis in human HeLa cells assessed as ROS production; format: functional, cell-based
[27] = tested on: Jurkat; assay: Cell cycle arrest in human Jurkat cells assessed as accumulation of cells at G2/M phase after 24 hrs by propidium iodide staining based flow cytometric analysis; format: functional; outline: as §2

## CCOc1ccc(-c2sc(NC)nc2-c2cc(OC)c(OC)c(OC)c2)cc1
[1]
  IC50: 0.0012 µM
[2]
  Ratio IC50: 0.5
[3]
  IC50: 0.89 µM
[4]
  Ratio IC50: 2
[5]
  IC50: 0.031 µM
[6]
  Activity: inactive
[7]
  Activity: Active
[8]
  IC50: 0.0032 µM
[9]
  Activity: Dose-dependent effect
[10]
  Activity: Active
[11]
  GI50: 0.12 µM
[12]
  Ratio IC50: 5
[13]
  Ratio IC50: 2
[14]
  Activity: Dose-dependent effect
[15]
  IC50: 0.0008 µM
[16]
  Activity: Active
[17]
  IC50: 0.0245 µM
[18]
  Activity: Active
[19]
  Activity: Active
[20]
  Ratio IC50: 2.9
[21]
  Ratio IC50: 0.34
[22]
  Activity: Active
[23]
  Activity: Active
[24]
  Activity: Active
[25]
  Ratio IC50: 0.5
[26]
  Activity: Active
[27]
  Activity: Dose-dependent effect
